Compound activity deposited in PubChem BioAssay by Broad Institute.
A1 apoptosis 2: compounds inhibiting A1, read as caspase activation; MEF A1-2A-BIM cells, caspase-Glo luminescence, 3 h; percent of clofoctol response, DMSO zero; caspase activation, % (no concentration beside the values); 24,000 tested, under 10 active; in the data active = caspase activation above about 5.9%
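Test system – A1-2A-BIM-expressing MEF cells · Input – 2500 cells/well · Medium – RPMI-1640 growth medium with 10% FBS · Compound dosing – 50 nL pinned compound · Timing – 3 h compound exposure at 37 °C · Technique – Caspase-Glo luminescence (DEVD substrate) · Evaluation – Caspase-3/7 activity from luminescence increase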
INS-1E ATP HTS: preserves ATP levels in cytokine-treated INS-1E cells. protection from cytokine-induced ATP loss, % at 10 µM. AID 488910. 20,000 compounds, 0.1% hits. INS-1E cytokine-induced death, ATP luminescence, 48 h; normalised: neutral wells 0, positive control 100;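 active = mean replicate protection from cytokine-induced ATP loss at least 50% and at least 75% of replicates each reaching 50%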
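Assay system – rat INS-1E insulinoma cell line · Quantity – 8000 cells per well · Buffer or medium – RPMI without phenol red, 5% FBS · Schedule – 48 h co-treatment, 10 min post-lysis read · Technique – luminescent ATP assay (CellTiter-Glo)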
T cruzi HTS: inhibitors of intracellular Trypanosoma cruzi; intracellular Trypanosoma cruzi in host cells, plate reader; activity score (inhibition), % at 5.01 µM; 22,000 compounds, 4.9% hits; in the data active = activity score above about 55%;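 note: parasites and compound incubated about four days before reading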
Of the large screens only hits and unclear results are named; the others gave an inactive call. Shown is part of a subset that was picked to be rich in hits.

CO[C@H]1O[C@H](CO)[C@@H](OC(=O)Nc2ccccc2)[C@H](OC(=O)Nc2ccccc2)[C@@H]1OC(=O)Nc1ccccc1	none (no result: INS-1E ATP HTS, T cruzi HTS)
C[C@@H]1CN([C@@H](C)CO)C(=O)c2cccc(NC(=O)c3nc4ccccc4s3)c2O[C@H]1CN(C)Cc1ccc(-c2ccccc2)cc1	T cruzi HTS 71 (no result: A1 apoptosis 2)
C=CCOC(=O)C(=O)/C=C/C(C)(C)C	none (no result: INS-1E ATP HTS, T cruzi HTS)
C[C@@H]1CN([C@@H](C)CO)C(=O)c2cccc(NC(=O)c3ccncc3)c2O[C@H]1CN(C)C(=O)Nc1ccccc1	none
Cc1ccc(S(=O)(=O)N(C)C[C@@H]2Oc3ccc(NC(=O)c4ccncc4)cc3C(=O)N([C@H](C)CO)C[C@H]2C)cc1	none (no result: A1 apoptosis 2)
C=CCOC(=O)[C@]12O[C@@]3(COC[C@H](c4ccccc4)N3C1=O)[C@H]1C(=O)N(c3ccccc3)C(=O)[C@H]12	none (no result: INS-1E ATP HTS, T cruzi HTS)
NC(=O)C1CCCN(/[N+]([O-])=N/OCCBr)C1 (stereo not given)	none (no result: INS-1E ATP HTS, T cruzi HTS)
CCO[C@@H]1OC(C(=O)N2CCN(Cc3ccccc3)CC2)=C[C@H](C(C)(C)C)[C@H]1CCCO	none (no result: INS-1E ATP HTS, T cruzi HTS)
C[C@H]1CN([C@@H](C)CO)C(=O)c2cccc(NC(=O)c3nc4ccccc4s3)c2O[C@@H]1CN(C)Cc1ccc(C(F)(F)F)cc1	T cruzi HTS 64 (no result: A1 apoptosis 2)
O=C(O)CCCCCC(=O)N/N=C/c1ccc(CO)o1	none (no result: A1 apoptosis 2)
C[C@@H]1CN([C@H](C)CO)C(=O)Cc2cc(N(C)C)ccc2O[C@@H]1CN(C)Cc1ccc(C(=O)Nc2ccccc2N)cc1	T cruzi HTS 63
C[C@@H]1CCCCO[C@@H](CN(C)C(=O)Nc2ccc(C(F)(F)F)cc2)[C@@H](C)CN([C@H](C)CO)C(=O)c2cc(NC(=O)CCC(F)(F)F)ccc2O1	none (no result: A1 apoptosis 2)
C[C@@H]1CN([C@H](C)CO)C(=O)Cc2cc(NS(=O)(=O)c3ccc(Cl)cc3)ccc2O[C@@H]1CN(C)C(=O)Nc1ccc2c(c1)OCO2	none
C[C@@H]1CN([C@@H](C)CO)C(=O)Cc2cc(NC(=O)CCC(F)(F)F)ccc2O[C@@H]1CN(C)Cc1ccc(C(=O)Nc2ccccc2N)cc1	T cruzi HTS 68.3 (no result: A1 apoptosis 2)
C[C@@H]1CN([C@H](C)CO)C(=O)c2cc(NC(=O)Nc3ccc(F)cc3)ccc2O[C@@H](C)CCCCO[C@H]1CN(C)C(=O)Nc1ccc(C(F)(F)F)cc1	none (no result: INS-1E ATP HTS, T cruzi HTS)
C[C@@H]1CN([C@H](C)CO)C(=O)c2cccc(NC(=O)c3nc4ccccc4s3)c2O[C@@H]1CN(C)Cc1ccccc1	none
O=C(N/N=C/C[P+](c1ccccc1)(c1ccccc1)c1ccccc1)c1ccccc1O	none
COC(=O)C1=C/c2ccccc2C(C2CC2)N(C)/C=C\1C(=O)OC (stereo not given)	none (no result: INS-1E ATP HTS, T cruzi HTS)
C[C@@H]1CCCCO[C@H](CN(C)C(=O)Nc2ccc(C(F)(F)F)cc2)[C@@H](C)CN([C@H](C)CO)C(=O)c2cc(NC(=O)CCC(F)(F)F)ccc2O1	T cruzi HTS 66
C[C@H]1CN([C@@H](C)CO)C(=O)c2cccc(NC(=O)c3nc4ccccc4s3)c2O[C@@H]1CN(C)S(=O)(=O)c1cccs1	none
C[C@H]1CN([C@@H](C)CO)C(=O)c2cccc(NC(=O)c3nc4ccccc4s3)c2O[C@@H]1CN(C)S(=O)(=O)c1ccccc1	T cruzi HTS 72.9 (no result: A1 apoptosis 2)
C[C@@H]1CN([C@H](C)CO)C(=O)c2cccc(NC(=O)c3ccncc3)c2O[C@@H]1CN(C)C(=O)Nc1ccc(F)cc1	none
O=C(CCCCCC(=O)Nc1ccccc1O)N/N=C/C1=CCCCC1	none (no result: INS-1E ATP HTS, T cruzi HTS)
CNC(=O)C1=C[C@H](c2csc3ccccc23)C[C@H](OCc2ccc(CO)cc2)O1	none (no result: INS-1E ATP HTS, T cruzi HTS)
C[C@H]1CN([C@@H](C)CO)C(=O)c2cccc(NC(=O)c3ccncc3)c2O[C@@H]1CN(C)Cc1ccc(C(=O)O)cc1	none
COc1ccc(S(=O)(=O)Nc2ccc3c(c2)CC(=O)N([C@@H](C)CO)C[C@H](C)[C@@H](CN(C)Cc2ccc(-c4ccccc4)cc2)O3)cc1	T cruzi HTS 73 (no result: A1 apoptosis 2)
O=C(CCCCCCC(=O)Nc1ccccc1O)N/N=C/c1coc2ccccc2c1=O	none (no result: A1 apoptosis 2)
[N-]=[N+]=Nc1cccc(C(=O)NCCc2c[nH]c3ccccc23)c1	none (no result: INS-1E ATP HTS, T cruzi HTS)
Cc1ccc(S(=O)(=O)Nc2ccc3c(c2)CC(=O)N([C@@H](C)CO)C[C@H](C)[C@H](CN(C)Cc2ccc(Cl)c(Cl)c2)O3)cc1	none (no result: A1 apoptosis 2)
C[C@@H]1CCCCO[C@H](CN(C)Cc2ccc(Cl)c(Cl)c2)[C@@H](C)CN([C@@H](C)CO)C(=O)c2cc(NS(=O)(=O)c3ccc(Cl)cc3)ccc2O1	none (no result: INS-1E ATP HTS, T cruzi HTS)
C[C@@H]1CN([C@H](C)CO)C(=O)c2cccc(NC(=O)c3nc4ccccc4s3)c2O[C@H]1CN(C)Cc1ccc2c(c1)OCO2	none
C[C@@H]1CN([C@@H](C)CO)C(=O)c2cccc(NC(=O)c3ccncc3)c2O[C@@H]1CN(C)Cc1ccc(-c2ccccc2)cc1	T cruzi HTS 58 (no result: A1 apoptosis 2)
C[C@H](CO)N1C[C@H](C)[C@H](CN(C)S(=O)(=O)c2ccc(F)cc2)Oc2ncc(-c3cc4ccccc4o3)cc2C1=O	none (no result: A1 apoptosis 2, INS-1E ATP HTS)
C[C@@H]1CN([C@H](C)CO)C(=O)c2cc(NC(=O)Nc3ccc(C(F)(F)F)cc3)ccc2O[C@H]1CN(C)S(=O)(=O)c1ccccc1	T cruzi HTS 70
